Laboratory results as given in ChEMBL document CHEMBL1759840, “2,3-Substituted quinoxalin-6-amine analogs as antiproliferatives: a structure-activity relationship study” (2011).
Blank lines part the entries; values can stand above or below the compound they belong to. Calls of active or inactive are those of the source. The calls are words filed in the database; no cut-off is given here.

Assays:
MDA-MB-231 [1] = test: Growth inhibition of human MDA-MB-231 cells at 20 uM after 72 hrs by alamar blue assay; format: functional; settings: for inhibition of growth at 20 µM: MDA-MB-231, 72 h, read-out: GI
How it was run: (§1)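 Single-concentration screen at 20 μM with 72 h exposure across a panel of cancer lines: lung A549, pancreatic AsPC1, colon HT29, breast MDA-MB-231, prostate PC3, ovarian SKOV3 and bone U2OS. Growth inhibition read after 72 h.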

HeLa [2] = test: Induction of Mcl-1 dependent apoptosis in doxycycline-stimulated human HeLa cells assessed as condensed nuclei for 12 hrs using Hoechst dye; format: functional, cell-based
A549 [3] = test: Growth inhibition of human A549 cells at 20 uM after 72 hrs by alamar blue assay; format: functional; settings: for inhibition of growth at 20 µM: A549, 72 h, read-out: GI; how it was run: as §1
HT-29 [4] = test: Growth inhibition of human HT-29 cells after 72 hrs by alamar blue assay; format: functional; settings: HT-29, 72 h
MDA-MB-231 [5] = test: Induction of apoptosis in human MDA-MB-231 cells assessed as increase in caspase 3/7 activity at 20 uM after 1 hr by luminescence assay; format: functional, cell-based
How it was run: (§2)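 Caspase 3/7 induction was followed over time, up to 72 h, in MDA-MB-231 and PC3 cells, with etoposide as positive control.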

PC-3 [6] = test: Induction of apoptosis in human PC3 cells assessed as increase in caspase 3/7 activity at 20 uM after 1 hr by luminescence assay; format: functional, cell-based; how it was run: as §2
PC-3 [7] = test: Growth inhibition of human PC3 cells at 20 uM after 72 hrs by alamar blue assay; format: functional; settings: for inhibition of growth at 20 µM: PC-3, 72 h, read-out: GI; how it was run: as §1
HT-29 [8] = test: Growth inhibition of human HT-29 cells at 20 uM after 72 hrs by alamar blue assay; format: functional; settings: for inhibition of growth at 20 µM: HT-29, 72 h, read-out: GI; how it was run: as §1
ASPC1 [9] = test: Growth inhibition of human AsPC1 cells at 20 uM after 72 hrs by alamar blue assay; format: functional; settings: for inhibition of growth at 20 µM: ASPC1, 72 h, read-out: GI; how it was run: as §1
MDA-MB-231 [10] = test: Growth inhibition of human MDA-MB-231 cells after 72 hrs by alamar blue assay; format: functional; settings: MDA-MB-231, 72 h
SK-OV-3 [11] = test: Growth inhibition of human SKOV3 cells at 20 uM after 72 hrs by alamar blue assay; format: functional; settings: for inhibition of growth at 20 µM: SK-OV-3, 72 h, read-out: GI; how it was run: as §1
U2OS [12] = test: Growth inhibition of human U2OS cells after 72 hrs by alamar blue assay; format: functional
HeLa [13] = test: Induction of apoptosis in human HeLa cells overexpressing Bad3SA assessed as increase in caspase 3/7 activity at 20 uM after 1 hr by luminescence assay; format: functional, cell-based
ASPC1 [14] = test: Growth inhibition of human AsPC1 cells after 72 hrs by alamar blue assay; format: functional; settings: ASPC1, 72 h
U2OS [15] = test: Growth inhibition of human U2OS cells at 20 uM after 72 hrs by alamar blue assay; format: functional; settings: for inhibition of growth at 20 µM: read-out: GI; how it was run: as §1
PC-3 [16] = test: Growth inhibition of human PC3 cells after 72 hrs by alamar blue assay; format: functional; settings: PC-3, 72 h
HeLa [17] = test: Induction of apoptosis in human HeLa cells overexpressing Bad3SA assessed as PARP cleavage at 20 uM by Western blotting; format: functional, cell-based
SK-OV-3 [18] = test: Growth inhibition of human SKOV3 cells after 72 hrs by alamar blue assay; format: functional; settings: SK-OV-3, 72 h
A549 [19] = test: Growth inhibition of human A549 cells after 72 hrs by alamar blue assay; format: functional; settings: A549, 72 h

GI50 (HT-29 [4]): 12.1 µM
GI50 (MDA-MB-231 [10]): 8.4 µM
GI50 (U2OS [12]): 10.8 µM
GI50 (ASPC1 [14]): 17.3 µM
GI50 (PC-3 [16]): 5.9 µM
GI50 (SK-OV-3 [18]): 16.8 µM
GI50 (A549 [19]): 6.4 µM
Compound: O=C(Nc1ccc(Br)cc1)Nc1ccc2nc(-c3ccco3)c(-c3ccco3)nc2c1
inhibition of growth at 20 µM (MDA-MB-231 [1]): > 100%
Activity (HeLa [2]): Dose-dependent effect
inhibition of growth at 20 µM (A549 [3]): > 100%
Activity (MDA-MB-231 [5]): Active
Activity (PC-3 [6]): Active
inhibition of growth at 20 µM (PC-3 [7]): > 100%
inhibition of growth at 20 µM (HT-29 [8]): 88.6%
inhibition of growth at 20 µM (ASPC1 [9]): > 100%
inhibition of growth at 20 µM (SK-OV-3 [11]): 94.9%
Activity (HeLa [13]): Active
inhibition of growth at 20 µM (U2OS [15]): > 100%
Activity (HeLa [17]): Active

Compound: CC(=O)Nc1ccc2nc(C)c(C)nc2c1
inhibition of growth at 20 µM (MDA-MB-231 [1]): 25.7%
inhibition of growth at 20 µM (A549 [3]): 23.4%
inhibition of growth at 20 µM (PC-3 [7]): 21.8%
inhibition of growth at 20 µM (HT-29 [8]): 31.7%
inhibition of growth at 20 µM (ASPC1 [9]): 26.2%
inhibition of growth at 20 µM (SK-OV-3 [11]): 4%
inhibition of growth at 20 µM (U2OS [15]): 31.4%

Compound: S=C(Nc1ccccc1)Nc1ccc2nc(-c3cccs3)c(-c3cccs3)nc2c1
growth inhibition (GI) (MDA-MB-231 [1]): inactive
growth inhibition (GI) (A549 [3]): inactive
growth inhibition (GI) (PC-3 [7]): inactive
growth inhibition (GI) (HT-29 [8]): inactive
growth inhibition (GI) (ASPC1 [9]): inactive
growth inhibition (GI) (SK-OV-3 [11]): inactive
growth inhibition (GI) (U2OS [15]): inactive

Compound: S=C(Nc1ccccc1)Nc1ccc2nc(-c3ccccc3)c(-c3ccccc3)nc2c1
growth inhibition (GI) (MDA-MB-231 [1]): inactive
growth inhibition (GI) (A549 [3]): inactive
growth inhibition (GI) (PC-3 [7]): inactive
growth inhibition (GI) (HT-29 [8]): inactive
growth inhibition (GI) (ASPC1 [9]): inactive
growth inhibition (GI) (SK-OV-3 [11]): inactive
growth inhibition (GI) (U2OS [15]): inactive

Compound: O=C(Nc1ccc2nc(-c3ccco3)c(-c3ccco3)nc2c1)N1CCOCC1
inhibition of growth at 20 µM (MDA-MB-231 [1]): 10.9%
inhibition of growth at 20 µM (A549 [3]): 39.7%
inhibition of growth at 20 µM (PC-3 [7]): 48.9%
inhibition of growth at 20 µM (HT-29 [8]): 19.4%
growth inhibition (GI) (ASPC1 [9]): inactive
growth inhibition (GI) (SK-OV-3 [11]): inactive
growth inhibition (GI) (U2OS [15]): inactive

Compound: O=C(Nc1ccccc1)Nc1ccc2nc(-c3ccccc3)c(-c3ccccc3)nc2c1
growth inhibition (GI) (MDA-MB-231 [1]): inactive
growth inhibition (GI) (A549 [3]): inactive
growth inhibition (GI) (PC-3 [7]): inactive
growth inhibition (GI) (HT-29 [8]): inactive
growth inhibition (GI) (ASPC1 [9]): inactive
growth inhibition (GI) (SK-OV-3 [11]): inactive
growth inhibition (GI) (U2OS [15]): inactive

Compound: Cc1nc2ccc(NC(=O)Nc3ccccc3)cc2nc1C
growth inhibition (GI) (MDA-MB-231 [1]): inactive
growth inhibition (GI) (A549 [3]): inactive
growth inhibition (GI) (PC-3 [7]): inactive
growth inhibition (GI) (HT-29 [8]): inactive
growth inhibition (GI) (ASPC1 [9]): inactive
growth inhibition (GI) (SK-OV-3 [11]): inactive
growth inhibition (GI) (U2OS [15]): inactive
